Diaph act CS = compounds boosting diaphorase resazurin reduction – biochemical, uHTS, resorufin fluorescence, counter-screen for diaphorase-coupled primary assays, primary screen; Diaphorase/resazurin coupled assay, 16 min; hits give high values; 1 = vehicle wells, 0 = NADH-free wells; AID 1229, 2008; 190,000 tested, 0.005% active; activation factor at 20 µM;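 active = diaphorase activity raised at least twofold by the compound at 20 µM; inactive = activation factor below 2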
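Test system: Clostridium kluyveri diaphorase, purified enzyme. Buffer or medium: 50 mM HEPES pH 7.4 buffer plus MgCl2 and Tween 20. Also added: 0.114 mM NADH and 0.1 mM resazurin, final amounts. Dosing: compound 20 µM once, DMSO 1%. Schedule: 16 min enzyme reaction, ambient temperature. Detection: fluorescence of resorufin, 544 nm excitation, 590 nm emission.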
Diaph inh CS = diaphorase inhibitors and chemical oxidizers, primary screen, counter-screen for diaphorase-coupled primary assays, biochemical, uHTS, resorufin fluorescence | inhibition, % at 20 µM | diaphorase resazurin-to-resorufin fluorescence, NADH, 16 min; bacterial (C. kluyveri) enzyme, not human | AID 1217, 2008 | 190,000 tested, 0.69% active;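 active = primary screen inhibition at 20 µM above a set limit, cut at about 50% in these data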;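 also: plate controls were DMSO with full reaction for no effect and wells lacking NADH for full effect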
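controls = No-NADH positive control and DMSO neutral control | system = Clostridium kluyveri diaphorase enzyme | timing = reaction incubation of 16 min at room temperature | signal = resorufin fluorescence 544/590 nm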
G6PDH CS = L. mesenteroides G6PDH inhibitors, counter-screen for G6PDH-coupled screening assays, biochemical, Leuconostoc mesenteroides enzyme; Purified L. mesenteroides G6PDH, diaphorase/resazurin coupled fluorescence, 45 min; glucose-6-phosphate dehydrogenase [Leuconostoc mesenteroides]; 200,000 tested, 0.12% active; inhibition, % at 5 µM; AID 1020, 2008; in the data active = inhibition above about 50%
PfG6PD inh = PfG6PD enzyme inhibitors, primary screen, biochemical, fluorescence intensity, uHTS. glucose-6-phosphate dehydrogenase-6-phosphogluconolactonase (Plasmodium falciparum 3D7). AID 504690, 2011. 350,000 tested, 0.78% active. inhibition, % at 20 µM. PfGluPho enzyme, NADPH resazurin-diaphorase fluorescence;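 active = inhibition reaching at least a set limit at 20 µM in the primary screen, cut at about 59% in these data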;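 also: 0% = DMSO wells with substrate and 100% = DMSO wells lacking glucose-6-phosphate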
HKDC1 inhibitor = HKDC1 hexokinase inhibitors, primary screen, biochemical, fluorescence, uHTS | Q2TB90 | recombinant HKDC1, G6PDH/diaphorase resazurin coupled fluorescence | inhibition, % at 20 µM | 340,000 tested, 0.16% active | AID 493160, 2011;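 active = inhibition above about 35% when tested at 20 µM, limit read from the data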;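 also: plate controls were DMSO wells with enzyme for no effect and DMSO wells lacking enzyme for full effect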
Target sequence (Q2TB90 whole entry, looked up): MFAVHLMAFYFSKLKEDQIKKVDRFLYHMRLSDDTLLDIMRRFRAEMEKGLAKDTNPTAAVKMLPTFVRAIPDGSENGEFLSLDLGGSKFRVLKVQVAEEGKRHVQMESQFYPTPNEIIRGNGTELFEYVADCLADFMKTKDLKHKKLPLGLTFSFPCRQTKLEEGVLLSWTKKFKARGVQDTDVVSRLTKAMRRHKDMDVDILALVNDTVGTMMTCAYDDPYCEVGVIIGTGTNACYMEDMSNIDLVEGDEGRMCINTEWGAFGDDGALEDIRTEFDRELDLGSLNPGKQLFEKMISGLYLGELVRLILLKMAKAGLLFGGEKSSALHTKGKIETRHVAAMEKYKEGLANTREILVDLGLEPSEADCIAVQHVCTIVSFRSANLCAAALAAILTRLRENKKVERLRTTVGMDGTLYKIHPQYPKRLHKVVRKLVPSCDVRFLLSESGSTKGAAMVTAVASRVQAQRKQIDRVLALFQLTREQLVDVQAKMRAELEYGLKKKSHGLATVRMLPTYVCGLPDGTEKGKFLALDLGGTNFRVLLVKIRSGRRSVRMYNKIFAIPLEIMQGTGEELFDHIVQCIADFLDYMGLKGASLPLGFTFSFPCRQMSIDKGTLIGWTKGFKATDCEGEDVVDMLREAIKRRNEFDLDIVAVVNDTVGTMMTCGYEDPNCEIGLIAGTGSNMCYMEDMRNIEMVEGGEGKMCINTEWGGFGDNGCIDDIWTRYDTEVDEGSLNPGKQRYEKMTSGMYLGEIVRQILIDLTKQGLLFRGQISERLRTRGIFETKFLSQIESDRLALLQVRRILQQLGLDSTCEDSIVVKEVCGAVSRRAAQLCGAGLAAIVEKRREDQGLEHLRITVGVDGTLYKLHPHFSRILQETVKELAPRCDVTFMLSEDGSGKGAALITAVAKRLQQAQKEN
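Test system: Recombinant HKDC1 (HK5) hexokinase enzyme, produced in-house | Input: HKDC1 at 5 µg/mL | Buffer or medium: Tris pH 8.0 buffer with MgCl2, Tween-20, BSA, BME | Schedule: 90 min reaction incubation at room temperature, dark | Technique: Resazurin-to-resorufin fluorescence via G6PDH and diaphorase coupling, 525/613 nm | Controls: DMSO wells with and without enzyme mix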
Active calls of the source: *. Rows were chosen to be rich in hits. Some 1.2% of all compounds tested hit in one or more screens of this group.

What do the screens show for `CC(=O)N/C(=C\c1ccc(Br)s1)C(=O)O`?
Diaph act CS: 0.9; Diaph inh CS: 5; G6PDH CS: 8; PfG6PD inh: 3; HKDC1 inhibitor: -6

How did COc1ccccc1CNc1ccc(C(=O)O)cc1 do in these assays?
Diaph act CS: 0.9; Diaph inh CS: 14; G6PDH CS: -4; PfG6PD inh: -8; HKDC1 inhibitor: -3

How did Cc1ccc(/C=C2\SC(=S)N(/N=C/c3cc([N+](=O)[O-])ccc3O)C2=O)o1 do in these assays?
Diaph act CS: 0.4; Diaph inh CS: 63*; G6PDH CS: 12; PfG6PD inh: 51; HKDC1 inhibitor: -12

How did CCOc1cc(/C=C2\C(=O)NN(c3ccccc3)C2=O)cc([N+](=O)[O-])c1O do in these assays?
Diaph act CS: 0.5; Diaph inh CS: 53*; G6PDH CS: 6; PfG6PD inh: 21; HKDC1 inhibitor: 7

Results for CNC(=S)N/N=C/c1ccc(-c2cccc(C(=O)O)c2)o1 ?
PfG6PD inh: 4; HKDC1 inhibitor: -5

Results for C#CC(C)(C)NC(=O)c1ccc(-c2ccccc2F)cc1 ?
PfG6PD inh: 1; HKDC1 inhibitor: -3

What do the screens show for `Cc1cccc2nc(-c3ccco3)c(Nc3ccc4c(c3)OCO4)n12`?
Diaph act CS: 0.3; Diaph inh CS: 72*; G6PDH CS: 9; PfG6PD inh: 6; HKDC1 inhibitor: 3

How did COc1ccc(NC(=O)CCC(=O)c2cccs2)cc1S(=O)(=O)Nc1ccc(Cl)cc1 do in these assays?
Diaph act CS: 0.5; Diaph inh CS: 50*; G6PDH CS: -14; PfG6PD inh: 5; HKDC1 inhibitor: -1

Results for C/C(=N\NC(=O)c1cc(-c2cccc(OC(C)C)c2)nc2ccccc12)c1cccnc1 ?
PfG6PD inh: 14; HKDC1 inhibitor: 4

How did CC1=C(C#N)C(=O)NC(=O)/C1=C\c1ccc(-c2ccc(C)cc2[N+](=O)[O-])o1 do in these assays?
Diaph act CS: 0.4; Diaph inh CS: 57*; G6PDH CS: 14; PfG6PD inh: 27; HKDC1 inhibitor: 3

How did CCOC(=O)CC(=O)CSc1nc2c(sc(=S)n2-c2ccc(OCC)cc2)c(=O)[nH]1 do in these assays?
Diaph act CS: 0.4; Diaph inh CS: 60*; G6PDH CS: -4; PfG6PD inh: -14; HKDC1 inhibitor: 15

Results for O=C(c1cc(-c2ccc(Cl)cc2)n(-c2ccc(Cl)c(Cl)c2)n1)N1CCOCC1 ?
Diaph act CS: 0.8; Diaph inh CS: 23; G6PDH CS: -13; PfG6PD inh: 31; HKDC1 inhibitor: 3

What do the screens show for `CCc1nnc(N/N=C/c2cc(Br)c(O)cc2O)n1N`?
PfG6PD inh: 52; HKDC1 inhibitor: 13

How did Cc1ccc(S(=O)(=O)Nc2ccc(Nc3ccccc3)cc2)cc1 do in these assays?
PfG6PD inh: -4; HKDC1 inhibitor: -1

What do the screens show for `Nc1c(C(=O)Nc2ccccc2)sc2nc3c(c(-c4ccco4)c12)CCC3`?
Diaph act CS: 0.3; Diaph inh CS: 69*; G6PDH CS: 2; PfG6PD inh: 7; HKDC1 inhibitor: 7

What do the screens show for `O=c1cc(O)c2sc(Nc3ccc(F)cc3)nc2[nH]1`?
Diaph act CS: 0.2; Diaph inh CS: 78*; G6PDH CS: 13; PfG6PD inh: 54; HKDC1 inhibitor: 21

How did CCn1cnc2cc(NCc3ccc(OC)cc3)ccc21 do in these assays?
Diaph act CS: 0.8; Diaph inh CS: 15; G6PDH CS: 0; PfG6PD inh: 11; HKDC1 inhibitor: -3

Results for Cc1ccc(S(=O)(=O)N(C(=O)c2ccncc2)c2ccc(OC(=O)c3ccncc3)c3ccccc23)c(C)c1 ?
Diaph act CS: 0.7; Diaph inh CS: 33; G6PDH CS: 3; PfG6PD inh: 73*; HKDC1 inhibitor: 38*

How did Fc1ccc(Oc2cnc3ccccc3n2)cc1 do in these assays?
Diaph act CS: 1.1; Diaph inh CS: -8; G6PDH CS: 2; PfG6PD inh: 5; HKDC1 inhibitor: -12

What do the screens show for `C(=Nc1cccc2c(N=Cc3ccco3)cccc12)c1ccco1`?
Diaph act CS: 0.2; Diaph inh CS: 81*; G6PDH CS: 11; PfG6PD inh: 20; HKDC1 inhibitor: -7

From PubChem BioAssay
